Most compounds without a hit are left out; they make up all but 2.4% or so of the library.
Tb MetRS inh = Trypanosoma brucei MetRS inhibition; purified T. brucei MetRS, ATP depletion, Kinase-Glo luminescence; inhibition, % at 11.9 µM; 360,000 compounds, 0.4% hits; AID 624268;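 active means inhibition above a per-plate cutoff of the control wells' mean inhibition plus 3 SD, cut at about 5.5% in these data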;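 further: 0% = DMSO wells median and 100% = median of wells with control inhibitor compound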
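Material: T. brucei methionyl-tRNA synthetase, purified; reagent: substrates ATP, L-methionine and bulk Escherichia coli tRNA; dosing: 11.9 µM single point; timing: 15 min plus 2 h at 25 °C; detection: luminescence of leftover ATP; evaluation: % inhibition; control set: DMSO-only wells as low control; replicates: singlicate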
CSN deneddyl inh = inhibitors of human CSN-mediated cullin deneddylation; Q92905; AID 651999; inhibition, % at 12.5 µM; Purified CSN, SCF-Nedd8-OG deneddylation, fluorescence polarization; 360,000 compounds, 0.38% hits;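 active means pattern-corrected inhibition above about 35%, with an unprinted fluorescence ratio check between 0.5 and 1.5, limit read from the data, passing the limit was not always enough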;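 further: 0% = enzyme with substrate and 100% = substrate without enzyme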
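Material: human Csn5 produced in HEK293T cells; Input: enzyme 0.24 nM; Reagent: SCFSkp2-Nedd8OG substrate at 10 nM final; Dosing: 12.5 µM compound; Incubation: 90 min reaction at room temperature; Detection: fluorescence polarization of the substrate; Evaluation: % inhibition of substrate cleavage by Csn5; Control set: substrate-only high control, full reaction low control.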
Rpn11 block = blocks the human proteasome subunit Rpn11. O00487. human 26S proteasome, Ub4-pepOG fluorescence polarization; 20S core pre-blocked with epoxomicin. inhibition, % at 20 µM. 360,000 compounds, 0.59% hits;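 active means inhibition at 20 µM, scaled to each plate's controls, above about 33%, limit read from the data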
Target sequence (O00487 whole entry, looked up): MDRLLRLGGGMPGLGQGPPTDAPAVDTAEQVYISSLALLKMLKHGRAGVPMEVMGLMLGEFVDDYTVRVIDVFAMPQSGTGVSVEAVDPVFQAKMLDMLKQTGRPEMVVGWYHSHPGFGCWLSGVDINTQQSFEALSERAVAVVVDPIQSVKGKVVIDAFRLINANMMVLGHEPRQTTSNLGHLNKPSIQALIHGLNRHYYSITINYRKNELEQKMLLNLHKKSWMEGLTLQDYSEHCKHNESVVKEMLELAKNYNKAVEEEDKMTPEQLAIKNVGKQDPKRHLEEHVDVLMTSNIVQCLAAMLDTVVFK
Neddyl block = inhibitors of human cullin neddylation | inhibition, % at 25 µM | TR-FRET cullin neddylation, biochemical | P61081+Q13564 | 360,000 compounds, 0.58% hits; in the data active means inhibition above about 36%
HNF4A DNA FP = change in binding of human HNF4 alpha to DNA; P41235; HNF4a-FITC DNA binding, fluorescence polarization, 1 h; activity change, % at 10 µM; 360,000 compounds, 0.3% hits; AID 1224865; in the data active means activity change above about 30%, passing the limit was not always enough
PREPL inhibitor = inhibitors of human prolyl oligopeptidase-like enzyme PREPL | recombinant PREPL, fluorescence polarization activity-based probe | AID 2751 | 320,000 compounds, 0.68% hits | inhibition, % at 5.96 µM | Q4J6C6; in the data active means inhibition above about 43%;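 further: 0% = enzyme with DMSO and 100% = wells lacking enzyme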
Neddyl conf = confirmation of human cullin neddylation inhibitors | TR-FRET cullin neddylation biochemical assay | 1,800 compounds, 13% hits | calls only at 25 µM | shares compounds with Neddyl block; in the data active means inhibition above about 40%;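 further: neddylation substrate is the cullin 1 ring ligase complex with SKP2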
The depositor's hits bear a star; i = inactive; · = no result shown; + = active, no number; ! = not active in a repeat.

SMILES	Tb MetRS inh	CSN deneddyl inh	Rpn11 block	Neddyl block	HNF4A DNA FP	PREPL inhibitor	Neddyl conf
CCC(=O)N(Cc1ccco1)Cc1cc2cc3c(cc2[nH]c1=O)OCO3	0	-9	-1	41*	0	14	i
Cn1c(SCC(=O)NCc2ccc(F)cc2)nc2ccccc21	0	-1	2	2	2	-12	·
COc1ccc2ccc(=O)oc2c1CC(=O)C(C)C	-1	3	-1	44*	5	-7	i
COC(=O)c1cccc(CN2C(=O)SC(Nc3ccccc3)C2=O)c1 (stereo unspecified)	1	31	7	37*	-21	-6	i
N#C/C(=C\N1CCN(Cc2ccc3c(c2)OCO3)CC1)c1nc2ccccc2s1	0	18	·	-7	30*	18	·
O=S1(=O)CC(N2CCC(Cc3ccccc3)CC2)CN1C1CCCCC1 (stereo unspecified)	0	0	7	2	3	·	·
O=C(O)c1cc(N=Cc2c(O)c3ccccc3oc2=O)ccc1O	-1	-7	3	43*	3	·	·
Cc1oc(-c2cccs2)nc1CSCC(=O)NC1CC1	-1	0	2	52*	3	4	i
COc1ccc(NC(=O)C(c2ccncc2)n2c(=O)c(-c3ccccc3)nc3ccccc32)cc1 (stereo unspecified)	-1	7	·	51*	1	·	i
CC1=C(C(N)=O)C(c2ccccc2[N+](=O)[O-])n2ncnc2N1 (stereo unspecified)	-2	4	-2	10	-2	-6	·
Cc1ccccc1NS(=O)(=O)c1cccc(C(=O)Nc2cccc(C(=O)O)c2)c1	0	-7	-1	8	-4	4	·
O=C(NCc1ccccc1)N(Cc1cc2cc3c(cc2[nH]c1=O)OCO3)CC1CCCO1 (stereo unspecified)	0	-1	-2	41*	-2	2	i
CCOC(=O)c1[nH]c2ccc(C(=O)OC)cc2c1C(=O)OCC	0	-1	-4	39*	1	-4	i
CCNC(=O)N(C)[C@H]1C[C@H]2c3[nH]c4ccccc4c3CCN2C[C@H]1[C@H](C)O	2	2	1	26	0	·	·
N#Cc1cc2c(=O)n3ccccc3nc2n(CCCn2ccnc2)c1=N	0	4	5	46*	-1	0	i
CCCN1CCN(C(=O)Cn2ncc3c([nH]c4ccc(C)cc43)c2=O)CC1	-1	1	-10	45*	-1	1	i
Cc1ccc2c(c1)c1c3n2CC(=C2C(=O)OC(C)(C)OC2=O)NC3CCC1 (stereo unspecified)	0	3	2	45*	2	39	i
COc1ccc(CCNC(=O)C(=O)NCCC2CCCCN2S(=O)(=O)c2ccccc2)cc1 (stereo unspecified)	0	2	-4	9	2	3	·
Clc1ccc(/C=C/c2nc(Cl)c(-c3ccc(Cl)cc3)c(Cl)n2)cc1	1	-9	1	41*	-1	3	i
O=[N+]([O-])c1ccc(CSc2nc3ncc(Br)cc3[nH]2)cc1	2	9	10	-15	-9	0	·
O=C(/C=C/c1cn(-c2ccccc2)nc1-c1cccnc1)N1CCCCC1	0	-3	-2	-5	-2	-35	·
Cc1ccc(CNC(=O)c2cc(C3CC3)nc3c2cnn3C(C)C)cc1	0	7	2	43*	1	19	i
CC(=O)c1cc(CN2C(=O)CCC2=O)cs1	0	0	-3	2	0	4	·
CCOC(=O)C1CCN(C(=O)CCn2c(=O)oc3ccccc32)CC1	1	-1	0	5	2	·	·
Cc1ccn2c(=O)c(C(=O)NCCCN3CCCC3=O)c(O)nc2c1	-1	-4	-1	48*	1	-4	+
SMILES	Tb MetRS inh	CSN deneddyl inh	Rpn11 block	Neddyl block	HNF4A DNA FP	PREPL inhibitor	Neddyl conf
CN(C)c1cccc(CNC(=O)c2csc([C@H]3C[C@H](O)[C@@H](CO)O3)n2)c1	0	0	4	7	-1	·	·
COc1cccc([C@@H]2CC=C(C(=O)O)[C@H](c3ccc(F)cc3)N2S(=O)(=O)c2ccc(C)cc2)c1	0	4	2	38*	2	-9	i
CC(=O)c1ccc(NC(=O)c2cccc(N3C(=O)c4ccccc4C3=O)c2)cc1	-1	132	59*	8	165	2	·
CCCS(=O)(=O)NC(=O)C1(C)CCCN(C(=O)c2ccc(C(=O)OC)cc2)C1 (stereo unspecified)	0	-3	2	-7	1	·	·
CCn1c(=O)c(-c2ccccc2)c(O)c2ccccc21	0	1	-3	41*	3	2	+
Nc1ncnc2c1ncn2C1OC(COP(=O)(O)O)C(O)C1O (stereo unspecified)	-7	-4	0	56*	3	8	+
CCCCN(CCCC)C1=Nc2ccccc2N/C1=C(/C#N)C(=O)OCC	-1	-1	14	40*	3	-10	i
CCOC(=O)c1c(NC(=O)CN2CCCc3ccccc32)sc(C)c1C	0	-7	15	-30	3	10	·
COC(=O)c1ccc2[nH]c3c(c2c1)CC(C)CC3 (stereo unspecified)	3	-1	-1	40*	-1	19	+
C[C@@H]1CN([C@H](C)CO)C(=O)Cc2cc(NS(=O)(=O)c3ccc(F)cc3)ccc2O[C@H]1CN(C)Cc1ccc(C(=O)O)cc1	0	0	5	-22	2	16	·
Cc1cc(-c2nn(-c3ccccc3)cc2/C=C2\SC(N)=NC2=O)ccc1OC(C)C	0	4	26	48*	2	6	i
NC(=O)c1ccccc1NC(=O)c1cccc(C(=O)Nc2ccccc2C(N)=O)n1	-1	35*	3	23	3	0	·
Cc1nc(SCc2nc3ccc(C(F)(F)F)cc3[nH]2)c2oc3ccccc3c2n1	0	6	16	-28	1	-1	·
COc1cccc(C(C(=O)NCc2ccccc2)N2CCN(c3ccccc3F)CC2)c1OC (stereo unspecified)	0	-2	·	-6	2	·	·
Cc1cccn2c(=O)c(C=NCc3ccccc3)c(NCCO)nc12	-1	0	-5	45*	2	5	+

Screens as filed in PubChem.
